Screens (PubChem)
TRPC6 inhibitor = mouse TRPC6 channel inhibition | HEK293-TRPC6, membrane potential dye, ACh-evoked depolarization; hits give low values | B-score at 10 µM | hit rate 1.1% among 310,000 | AID 2553;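 active means B-score under library mean minus 3 SD, initial fluorescence not abnormally high, positive integrated signal ratio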;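 further: B-score derived from integrated fluorescence ratio over the kinetic read; more negative B-score means stronger inhibition of depolarization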
Target sequence (Q61143 whole entry, looked up): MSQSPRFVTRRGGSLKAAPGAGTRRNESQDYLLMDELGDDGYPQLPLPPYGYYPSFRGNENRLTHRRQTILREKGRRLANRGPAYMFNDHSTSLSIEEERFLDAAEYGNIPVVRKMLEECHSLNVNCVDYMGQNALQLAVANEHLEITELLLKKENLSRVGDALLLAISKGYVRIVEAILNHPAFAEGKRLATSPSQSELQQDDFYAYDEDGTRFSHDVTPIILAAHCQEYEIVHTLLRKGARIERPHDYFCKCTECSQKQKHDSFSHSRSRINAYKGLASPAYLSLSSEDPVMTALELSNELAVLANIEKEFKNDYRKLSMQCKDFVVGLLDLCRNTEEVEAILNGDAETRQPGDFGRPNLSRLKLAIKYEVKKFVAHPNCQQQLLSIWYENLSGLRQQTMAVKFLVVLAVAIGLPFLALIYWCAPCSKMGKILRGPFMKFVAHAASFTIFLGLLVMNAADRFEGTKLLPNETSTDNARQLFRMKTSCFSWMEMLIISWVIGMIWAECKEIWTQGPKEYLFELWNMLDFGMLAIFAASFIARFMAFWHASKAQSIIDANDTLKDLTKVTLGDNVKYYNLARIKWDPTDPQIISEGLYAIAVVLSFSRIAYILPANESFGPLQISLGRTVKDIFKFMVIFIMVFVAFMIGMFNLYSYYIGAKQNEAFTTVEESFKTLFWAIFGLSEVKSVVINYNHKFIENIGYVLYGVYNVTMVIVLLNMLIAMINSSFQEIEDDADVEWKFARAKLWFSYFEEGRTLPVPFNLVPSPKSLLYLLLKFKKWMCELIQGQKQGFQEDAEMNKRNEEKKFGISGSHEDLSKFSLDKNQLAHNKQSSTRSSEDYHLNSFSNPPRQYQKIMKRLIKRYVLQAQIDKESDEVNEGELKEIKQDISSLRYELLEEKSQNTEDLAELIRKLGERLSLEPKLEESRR
TRPC6 act = mouse TRPC6 channel activation. hit rate 0.13% among 310,000. B-score at 10 µM. Q61143. HEK293-TRPC6 membrane potential dye fluorescence; hits give high values;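 active means B-score of the integrated fluorescence ratio above library mean plus 3 SD, and starting fluorescence ratio within library mean plus 5 SD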;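 further: higher score means more depolarization so channel activation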
TRPC4 agonist = opens the mouse TRPC4 cation channel; hit rate 0.49% among 310,000; AID 2237; B-score at 10 µM; Q9QUQ5; HEK293 TRPC4beta/mu-opioid, Fluo4 calcium fluorescence; hits give high values;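 active means B-score above 5 SD of library B-scores, and initial fluorescence ratio not above library mean plus 5 SD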;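 further: positive B-score marks a calcium rise read as TRPC4 activation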
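Material: TRPC4beta and mu-opioid receptor HEK293 stable cells | Incubation: 45 min room-temperature Fluo4 loading, 110 s read | Detection: Kinetic Fluo4 calcium fluorescence | Measure: Integrated baseline-normalised fluorescence ratio, converted to per-well B score | Benchmarks: Low control buffer alone, high control maximal DAMGO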
TRPC4 potent = allosterically enhances the mouse TRPC4 cation channel; Q9QUQ5; HEK293 TRPC4beta/mu-opioid, DAMGO EC20, Fluo-4 Ca2+ flux; hits give high values; B-score at 10 µM; hit rate 0.42% among 310,000; AID 2227;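 active means B-score of calcium response area above 5 SD of library B-scores, with initial fluorescence ratio within 5 SD of library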;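 further: B-score of integrated fluorescence ratio over time as area under calcium response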
TRPC4 block = blocks the mouse TRPC4 cation channel | Q9QUQ5 | HEK293 TRPC4beta/mu-opioid, DAMGO-evoked Fluo4 calcium flux; hits give low values | B-score at 10 µM | hit rate 0.39% among 300,000 | AID 2247;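 active means B-score over 3 SD under the library average, no early fluorescence shift, positive overall ratio signal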
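System: stable TRPC4beta/mu-opioid receptor HEK293 cells; Dosing: single-point compound dosing; Measured by: Fluo4 Ca2+ flux fluorescence; Read-out basis: per-well B score of integrated baseline-normalized Fluo4 ratio.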
Kir21 block = blocks the mouse Kir2.1 inward-rectifier potassium channel. P35561. B-score at 10 µM. hit rate 0.85% among 310,000. HEK293-Kir2.1, FluxOR thallium flux fluorescence; hits give low values;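 active means fluorescence ratio B-score at or below minus 3 SD of library scores, with starting-brightness B-score within 2 SD, cut at about -4.2 in these data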;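 further: channel flux triggered by added potassium and thallium sulfate stimulus; B-score of peak minus minimum fluorescence over baseline after thallium stimulus; more negative B-score means stronger Kir2.1 block with less thallium influx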
The depositor's hits bear a star; i = inactive. In the library only some 2.9% were active in any assay of this set; here they are far more common.

SMILES | TRPC6 inhibitor | TRPC6 act | TRPC4 agonist | TRPC4 potent | TRPC4 block | Kir21 block
CCC(Oc1ccccc1)C(=O)Nc1ccccc1N1CCCC1 (stereo not drawn) | i | i | i | i | i | -5.5*
O=C(O)CN1C(c2ccccc2O)Nc2ccc(Br)cc2C1c1ccccc1 (stereo not drawn) | i | i | i | i | -5* | -1.2
Cc1nnc(NC(=O)c2ccc(S(=O)(=O)N3CC(C)CC(C)C3)cc2)o1 (stereo not drawn) | i | i | i | i | i | -0.97
O=C(c1nc2ccc(Cl)cn2c1CNCC[C@@H]1C[C@@H]2C=C[C@H]1C2)N1CCCCCCC1 | i | i | 64* | i | i | -5
COc1ccccc1CC(=O)NC1CCCc2ccccc21 (stereo not drawn) | i | i | i | i | i | -3.9
CN(C)CCCN(C(=O)c1ccc(S(=O)(=O)N2CCCCCC2)cc1)c1nc2ccc(F)cc2s1 | i | i | 336* | i | i | -5*
COc1ccc(CN2CCN(Cc3ccc(Br)cc3)CC2)c(OC)c1OC | i | i | i | i | i | -4.8*
O=C(CN(C(=O)CCC(=O)Nc1ccccn1)c1ccc(F)cc1)NCCc1ccccc1 | i | i | i | i | i | 0.15
COc1cccc(N(C(=O)c2sc(C)nc2C)C(C(=O)NCC2CCCO2)c2ccccc2)c1 (stereo not drawn) | i | i | i | i | i | 1
Fc1ccc(Nc2c3c(nc4ccccc24)CCC3)cc1 | i | i | i | i | i | -5.1*
COC(=O)c1ccccc1Nc1ccnc(Cl)n1 | i | i | i | i | i | 0.86
N=c1c2c(-c3ccccc3)c(-c3ccccc3)oc2ncn1CCN1CCOCC1 | i | i | i | i | i | -2.3
Cc1cccc(NS(=O)(=O)c2cn(C)c(=O)n(C)c2=O)c1C | i | i | i | i | i | -1.2
Cc1c(C(=O)NCCc2ccccc2)oc2ccccc12 | i | i | i | 22* | i | 0.92
CCn1c(SCc2ccc(C#N)cc2)nnc1-c1cccc(Cl)c1 | i | i | i | i | i | -4.6*
CCN1CCN(c2ccc(S(=O)(=O)N3CCCCC3)cc2NC(=O)c2cccc(Cl)c2)CC1 | i | i | 45* | 18* | i | 1.9
COc1ccccc1NC(=O)c1cccc2c(Br)cccc12 | i | i | i | i | i | 0.52
CN(C)CCCNC(=O)C1(O)c2cc(Br)ccc2NC(=O)N1c1ccc(Cl)cc1 (stereo not drawn) | i | i | i | i | i | -0.04
Cc1cccc(NC(=O)CS(=O)(=O)Cc2ccccc2)n1 | i | i | 53* | i | i | -0.92
Cc1cc2nc(CS)[nH]c2cc1C | i | i | i | i | i | -0.56
CCN(CC)CCNC(=O)c1ccc(NC(=O)c2cccc(-n3cnnn3)c2)cc1 | i | i | i | i | i | 0.74
CCSc1ncccc1-c1nc2ccccc2[nH]1 | i | i | i | i | -7* | -0.12
COc1ccc(OCC(O)Cn2c(=N)n(Cc3ccccc3)c3ccccc32)cc1 (stereo not drawn) | i | i | i | i | i | -7.3*
O=C(Nc1ccc(F)cc1)NC1CCN(Cc2ccccc2)CC1 | i | i | i | i | i | -5.2*
CCN(CC)Cc1c(C(=O)N/N=C/c2cccc(OCc3cccc(Cl)c3)c2)nnn1-c1nonc1N | i | i | i | i | i | 2
SMILES | TRPC6 inhibitor | TRPC6 act | TRPC4 agonist | TRPC4 potent | TRPC4 block | Kir21 block
CCOC(=O)c1sc2nc(CN3CCN(c4cccc(C(F)(F)F)c4)CC3)[nH]c(=O)c2c1C | i | i | i | i | i | 0.06
CCOc1ccccc1OCC(=O)NNC(=O)Cn1cnc2c1c(=O)n(C)c(=O)n2C | i | i | i | i | i | 0.67
Clc1nc(Nc2ccc(N3CCOCC3)cc2)c2ccccc2n1 | i | i | i | i | i | -0.48
COC(=O)C1=C(CCc2ccccc2)NC(=O)NC1c1ccc(Cl)cc1 (stereo not drawn) | i | i | i | 29* | i | -0.7
CC(=O)n1cc(N(C(=O)CCl)c2ccc([N+](=O)[O-])cc2)c2ccccc21 | i | i | i | i | i | -3
CC1=C(C(=O)OCc2ccccc2)C(c2cccc(F)c2)NC(=O)N1 (stereo not drawn) | i | i | i | i | i | 0.43
O=S(=O)(c1ccccc1)N1CCN(C/C=C/c2ccccc2)CC1 | i | i | i | i | -6* | 1.5
Cc1cc(C)c(C)c(OCCN2CCOCC2)c1 | i | i | i | 10* | i | -0.1
Cc1cc(C)cc(OCC(=O)Nc2nc(-c3cccnc3)cs2)c1 | i | i | i | i | i | -0.86
CN(CCNS(=O)(=O)c1ccc2c(c1)oc(=O)n2C)Cc1ccccc1 | i | i | i | 19* | i | -0.11
CCN(CCO)Cc1csc2ccc(C(C)(C)C)cc12 | i | i | i | i | i | -7*
COc1ccc(NC(=O)CSc2c3c(nc4ccccc24)CCC3)c(OC)c1 | i | i | i | i | i | -10*
CN(C)CCSc1nnc2sc3ccccc3n12 | i | i | i | 11* | i | 0.19
CC(=O)N1Cc2ccccc2C(C)CC12CCCC2 (stereo not drawn) | i | i | i | i | i | -5.1*
CN1CCN(c2ccc(CNS(=O)(=O)c3ccccc3)cc2)CC1 | i | i | i | i | i | 0
Cn1c(NCc2ccc(Cl)cc2)nc2ccccc21 | i | i | i | i | i | -9.6*
O=C(CCC1CCCN(C(=O)c2ccsc2)C1)N1CCN(c2ccccn2)CC1 (stereo not drawn) | i | i | i | i | i | 2.5
CCCN1CCN(C(=O)Cn2c(=O)oc3cc(S(=O)(=O)NCc4ccccc4)ccc32)CC1 | i | i | 104* | i | i | -1.2
CCOc1ccccc1OC(=O)CN1C(=O)c2ccccc2C1=O | i | i | i | i | i | -0.55
O=C(CCNS(=O)(=O)c1cccc2nsnc12)NCc1ccccc1Cl | i | i | i | i | i | -0.02
O=C(C1CCN(CC2CC=CCC2)CC1)N(CCc1ccccc1)Cc1ccccc1 (stereo not drawn) | i | i | i | i | -5* | -0.37
CC(C)COc1ccc(-c2nn(-c3ccccc3)cc2CO)cc1 | i | i | i | 10* | i | -1.8
COc1ccccc1CNCc1cc(OC)c(OC)c(OC)c1 | i | i | i | i | i | -0.17
O=C(c1nnsc1S(=O)(=O)c1ccc(Cl)cc1)N1CCOCC1 | i | i | i | i | i | -1.7
